Test results from ChEMBL document CHEMBL3785032, “Zerumbone Suppresses Osteopontin-Induced Cell Invasion Through Inhibiting the FAK/AKT/ROCK Pathway in Human Non-Small Cell Lung Cancer A549 Cells” (J Nat Prod, 2016).
Active and inactive are the calls of the source.

Assays:
[1] = Inhibition of FAK/AKT/ROCK signaling pathway in human A549 cells assessed as decrease in OPN-induced ROCK1 expression at 5 to 10 uM after 24 hrs by Western blot analysis; type: cell-based
Summary of the method: (§1)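 A549 cells were given 1 nM OPN for 24 h with or without compound. 25–30 μg total protein per lane was probed with primary antibodies overnight at 4 °C, then secondary antibodies for 2 h at room temperature. Detection was by enhanced chemiluminescence, with densitometric band quantification. Mean ± SD of two independent experiments; Student's t test.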

[2] = Inhibition of FAK/AKT/ROCK signaling pathway in human A549 cells assessed as decrease in OPN-induced phosphorylation of cofilin at 5 to 10 uM after 24 hrs by Western blot analysis; type: cell-based; summary of the method: as §1
A549 [3] = assay: Cytotoxicity against human A549 cells assessed as reduction in cell viability at 10 uM after 24 hrs by MTT assay; type: cell-based; settings: a549, 24 h
Summary of the method: (§2)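 A549 cells were exposed to compound in serum-free medium for 24 h, and viability was read by MTT assay. Mean ± SD of three independent experiments; Student's t test versus untreated control.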

A549 [4] = assay: Effect on total AKT protein level in OPN-stimulated human A549 cells at 5 to 10 uM after 24 hrs by Western blot analysis; type: ADME, cell-based; settings: a549, 24 h; summary of the method: as §1
A549 [5] = assay: Effect on total FAK protein level in OPN-stimulated human A549 cells at 5 to 10 uM after 24 hrs by Western blot analysis; type: ADME, cell-based; settings: a549, 24 h; summary of the method: as §1
[6] = Inhibition of FAK/AKT/ROCK signaling pathway in human A549 cells assessed as decrease in OPN-induced lamellipodia formation at 10 uM after 24 hrs by rhodamine phalloidin/DAPI staining based immunofluorescence assay; type: cell-based
Summary of the method: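 5 × 10^4 cells/well were seeded on chamber slides and treated with 1 nM OPN for 24 h with or without 10 μM compound. Cells were fixed in 4% formaldehyde/PBS pH 7.4 for 10 min and permeabilized in 0.5% Triton X-100 for 5 min. They were stained with 100 nM rhodamine phalloidin for 30 min at room temperature in the dark, counterstained with DAPI, and imaged by confocal microscopy at 600×.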

A549 [7] = assay: Effect on total cofilin protein level in OPN-stimulated human A549 cells at 5 to 10 uM after 24 hrs by Western blot analysis; type: ADME, cell-based; settings: a549, 24 h; summary of the method: as §1
A549 [8] = assay: Cytotoxicity against human A549 cells assessed as reduction in cell viability at 20 uM after 24 hrs by MTT assay; type: cell-based; settings: a549, 24 h; summary of the method: as §2
A549 [9] = assay: Anti-invasive activity in human A549 cells assessed as inhibition of OPN-induced cell invasion to matrigel coated invasion chamber at 5 uM preincubated for 30 mins followed by OPN stimulation measured after 24 hrs by boyden chamber assay; type: functional
Summary of the method: (§3)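 Boyden chamber with a Matrigel-coated filter. Cells were pretreated with compound for 30 min and loaded into the upper wells, with 1 nM OPN in the lower wells. After 24 h at 37 °C, cells were stained, random fields were photographed at 200×, and cells on the lower surface were counted. Mean ± SD of two independent experiments; Student's t test.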

A549 [10] = assay: Anti-invasive activity in human A549 cells assessed as inhibition of OPN-induced cell invasion to matrigel coated invasion chamber at 10 uM preincubated for 30 mins followed by OPN stimulation measured after 24 hrs by boyden chamber assay; type: functional; summary of the method: as §3
[11] = Inhibition of FAK/AKT/ROCK signaling pathway in human A549 cells assessed as decrease in OPN-induced phosphorylation of LIMK1/2 at 5 to 10 uM after 24 hrs by Western blot analysis; type: cell-based; summary of the method: as §1
[12] = biological target: Focal adhesion kinase 1 (Homo sapiens) (UniProt Q05397); assay: Inhibition of FAK signaling pathway in human A549 cells assessed as decrease in OPN-induced FAK phosphorylation at 5 to 10 uM after 15 mins by Western blot analysis; type: cell-based
Chain of Focal adhesion kinase 1 (Homo sapiens) (Q05397 2-1052 limits assumed): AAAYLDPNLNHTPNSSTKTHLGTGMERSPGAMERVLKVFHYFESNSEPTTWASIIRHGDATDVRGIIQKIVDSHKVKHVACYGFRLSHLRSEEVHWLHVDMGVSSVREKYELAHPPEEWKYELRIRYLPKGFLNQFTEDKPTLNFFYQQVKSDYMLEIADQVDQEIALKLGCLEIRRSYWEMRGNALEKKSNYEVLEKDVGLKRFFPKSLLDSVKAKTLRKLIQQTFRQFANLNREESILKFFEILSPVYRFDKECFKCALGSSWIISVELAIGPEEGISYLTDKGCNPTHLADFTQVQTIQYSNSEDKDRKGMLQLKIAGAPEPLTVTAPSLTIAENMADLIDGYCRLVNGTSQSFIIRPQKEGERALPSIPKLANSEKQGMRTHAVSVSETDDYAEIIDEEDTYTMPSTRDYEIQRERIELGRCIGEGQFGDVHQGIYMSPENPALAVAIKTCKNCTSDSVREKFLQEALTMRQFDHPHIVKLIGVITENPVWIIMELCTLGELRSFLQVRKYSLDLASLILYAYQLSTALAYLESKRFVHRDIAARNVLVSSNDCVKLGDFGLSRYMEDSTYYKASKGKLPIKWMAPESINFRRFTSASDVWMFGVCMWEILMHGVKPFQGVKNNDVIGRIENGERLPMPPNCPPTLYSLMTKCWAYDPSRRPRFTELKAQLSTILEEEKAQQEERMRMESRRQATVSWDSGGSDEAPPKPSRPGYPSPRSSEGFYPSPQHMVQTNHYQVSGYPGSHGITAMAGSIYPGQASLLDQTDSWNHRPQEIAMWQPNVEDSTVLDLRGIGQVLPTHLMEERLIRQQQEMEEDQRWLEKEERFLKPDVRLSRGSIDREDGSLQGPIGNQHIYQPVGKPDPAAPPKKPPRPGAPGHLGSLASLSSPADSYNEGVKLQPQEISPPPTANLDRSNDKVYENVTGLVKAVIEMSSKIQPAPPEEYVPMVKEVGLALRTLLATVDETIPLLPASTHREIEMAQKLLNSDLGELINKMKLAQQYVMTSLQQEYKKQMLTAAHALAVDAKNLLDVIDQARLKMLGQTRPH

A549 [13] = assay: Effect on total LIMK1/2 protein level in OPN-stimulated human A549 cells at 5 to 10 uM after 24 hrs by Western blot analysis; type: ADME, cell-based; settings: a549, 24 h; summary of the method: as §1
[14] = Inhibition of FAK/AKT/ROCK signaling pathway in human A549 cells assessed as decrease in OPN-induced AKT phosphorylation at 5 to 10 uM after 15 mins by Western blot analysis; type: cell-based
A549 [15] = assay: Effect on total ROCK1 protein level in OPN-stimulated human A549 cells at 5 to 10 uM after 24 hrs by Western blot analysis; type: ADME, cell-based; settings: a549, 24 h; summary of the method: as §1

C/C1=C\CC(C)(C)/C=C/C(=O)/C(C)=C/CC1 [ZERUMBONE]
69%: inhibition at 10 µM (A549 [10])
Toxic: Activity (A549 [8])
Non-toxic: Activity (A549 [3]) | Activity (A549 [4]) | Activity (A549 [5]) | Activity (A549 [7]) | Activity (A549 [13]) | Activity (A549 [15])
48%: inhibition at 5 µM (A549 [9])
active: inhibition [1] Dose-dependent effect | inhibition [2] Dose-dependent effect | inhibition [6] | inhibition [11] Dose-dependent effect | inhibition [12] | inhibition [14]
